An excerpt weighted towards active compounds, which were near 3.7% of everything screened.
KCNK9 inh: human KCNK9 channel inhibition. Q9NPC2. HEK293 KCNK9, FluxOR thallium flux fluorescence; hits give low values. 310,000 tested, 1.2% active. AID 488922. B-score at 10 µM;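 active = ratio B-score over 3 SD below the library mean, with starting fluorescence within 5 SD of its mean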;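 note: negative B-score means less thallium flux so channel inhibition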
Target sequence (Q9NPC2 whole entry, looked up): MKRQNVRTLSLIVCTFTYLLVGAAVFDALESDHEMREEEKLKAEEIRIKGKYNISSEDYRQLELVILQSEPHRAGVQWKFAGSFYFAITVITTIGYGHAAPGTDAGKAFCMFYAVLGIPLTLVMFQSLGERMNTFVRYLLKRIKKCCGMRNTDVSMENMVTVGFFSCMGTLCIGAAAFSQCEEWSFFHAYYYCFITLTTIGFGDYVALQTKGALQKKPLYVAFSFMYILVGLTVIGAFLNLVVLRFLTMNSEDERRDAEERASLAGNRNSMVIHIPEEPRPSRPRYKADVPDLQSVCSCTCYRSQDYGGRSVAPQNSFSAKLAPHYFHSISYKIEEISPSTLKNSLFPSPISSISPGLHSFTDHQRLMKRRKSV
hERG rescue: compounds protecting human hERG from proarrhythmic drug block. Q12809. CHO-hERG, FluxOR thallium flux, dofetilide IC70 present. activation (rescue from dofetilide block), less the hit threshold, % at 10 µM. 310,000 tested, 0.51% active;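 active = activation above the mean of controls blocked by dofetilide plus 5 SD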;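 note: thallium influx through hERG after potassium depolarization seen as dye fluorescence rise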
KCNQ1 act: potentiators or activators of human KCNQ1 potassium channel; B-score at 10 µM; 310,000 tested, 0.35% active; CHO-K1 KCNQ1, thallium flux FluxOR fluorescence; hits give high values;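 active = fluorescence ratio B-score, a plate-corrected score, at least three library SD, with initial intensity B-score within 5 SD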
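Assay system: CHO-K1 cells stably expressing KCNQ1; Medium: assay buffer with matched DMSO; Also added: K+/Tl+ depolarizing stimulus; Dosing: single dose; Timing: dye 90 min, compound 20 min, room temperature; Measured by: kinetic FluxOR thallium fluorescence, 10-s 1-Hz baseline, 110-s post-stimulus read; Read-out: peak-minus-minimum fluorescence over initial fluorescence, negative-control normalized, B-scored.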
KCNK3 inh: human KCNK3 channel inhibition, primary screen; AID 602410; 340,000 tested, 0.84% active; B-score at 10 µM; CHO-KCNK3 thallium flux, FluxOR fluorescence; hits give low values;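 active = B-score under library mean minus 4 SD, starting fluorescence ratio at most library mean plus 5 SD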;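 note: more negative B-score means stronger inhibition of thallium flux through KCNK3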
Kir21 block: inhibitors of mouse Kir2.1 inward-rectifier potassium channel; HEK293-Kir2.1, FluxOR thallium flux fluorescence; hits give low values; B-score at 10 µM; 310,000 tested, 0.85% active; AID 1672;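 active = fluorescence ratio B-score at or below minus 3 SD of library scores, with starting-brightness B-score within 2 SD, cut at about -4.2 in these data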;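 note: channel flux triggered by added potassium and thallium sulfate stimulus; B-score of peak minus minimum fluorescence over baseline after thallium stimulus; more negative B-score means stronger Kir2.1 block with less thallium influx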
KCNQ1 block: human KCNQ1 channel inhibition; P51787; CHO-K1 KCNQ1, FluxOR thallium flux fluorescence; hits give high values; B-score at 10 µM; 310,000 tested, 1.3% active; AID 2642;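 active = compounds whose thallium flux B-score, printed positive for inhibition, exceeds three library SD while starting fluorescence stays within three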;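 note: channel opened by potassium depolarization with thallium stimulus after 20 min compound exposure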
Large screens that a line does not name were inactive.

COc1ccc(/C=N/NC(=O)C(=O)/C=C2\NC3(CCCC3)Cc3ccccc32)cc1	KCNK9 inh -6.6
COCCNC(=O)c1csc(Nc2cccc3ccccc23)n1	none
O=[N+]([O-])c1ccc(Cl)c(S(=O)(=O)/N=C(/c2ccccc2)N2CCOCC2)c1	none
COc1cc(/C=C/C(=O)OCC(=O)NCCN2C(=O)CSC2=O)ccc1OCC#N	none (no result: KCNK9 inh, hERG rescue, KCNQ1 act, Kir21 block, KCNQ1 block)
CC(OC(=O)C1CCN(c2ccc(C(F)(F)F)cn2)CC1)C(=O)NC1CCCCC1C (stereo unspecified)	none (no result: KCNK9 inh, hERG rescue, KCNQ1 act, Kir21 block, KCNQ1 block)
Cc1ccc(C(=O)NNC(=O)CCCCC(=O)NNC(=O)c2ccc(C)cc2)cc1	KCNQ1 act 9
OC1(c2cccc(C(F)(F)F)c2)CCN(CCN2CCCCC2)CC1	none
CCOC(=O)c1c(-c2ccccc2)oc2ccc(OCC(O)CNCCN(C)C)cc12 (stereo unspecified)	Kir21 block -5.2
CCCN(CCC)C1=CC(=[N+]2CCCC2)CC(C)(C)C1	KCNQ1 block 6
O=C(COc1ccc(Cl)cc1)Nc1cc(S(=O)(=O)N2CCCCC2)ccc1N1CCCCC1	none
CCc1ccc(O)c(CNCCNCc2cc(CC)ccc2O)c1	Kir21 block -10.9
CCOC(=O)C1=C(O)c2ccccc2C(=O)/C1=C\c1ccc(C)cc1	none (no result: KCNK9 inh, hERG rescue, KCNQ1 act, Kir21 block, KCNQ1 block)
CCC(C)(C)n1nnnc1C(c1cc(OC)c(OC)c(OC)c1)N1CCN(c2ccccc2)CC1 (stereo unspecified)	none
Cc1ccc(C(=O)OCC(=O)N(C)c2ccccc2)cc1C	KCNQ1 act 11
Cc1cccc(CC(=O)N2CCOCC2)c1	none
O=C(NC(=S)Nc1nc2c(s1)CCCC2)c1ccccc1	none
CN(C)CCNC(C(=O)Nc1cc(Cl)cc(Cl)c1)c1ccccc1 (stereo unspecified)	none
N#C/C(=C\c1ccc(-c2ccccc2Cl)o1)C(=O)Nc1nc2ccccc2s1	hERG rescue 10
Nc1cc2c3ccccc3ccc2c2ccccc12	none (no result: KCNK9 inh, hERG rescue, KCNQ1 act, Kir21 block, KCNQ1 block)
CCC(NC(=O)C(C)NC)C(=O)N1CCCC1C(=O)NC1CCCc2ccccc21 (stereo unspecified)	none (no result: KCNK9 inh, hERG rescue, KCNQ1 act, Kir21 block, KCNQ1 block)
NC(=O)c1cc[n+](CC(=O)NC(=O)Nc2ccccc2)cc1	none (no result: KCNK9 inh, hERG rescue, KCNQ1 act, Kir21 block, KCNQ1 block)
CC(=O)N1Cc2ccccc2C(C)CC12CCCC2 (stereo unspecified)	Kir21 block -5.1
O=C(O)CC1(CC(=O)Nc2cc(C(F)(F)F)cc(C(F)(F)F)c2)CCCCC1	KCNQ1 block 7
CC(C)[C@H](NS(=O)(=O)c1ccccc1)C(=O)OCC(=O)N1N=C(c2ccc(Cl)cc2)CC1c1ccco1 (stereo partly specified)	none
Cc1ccc2nc(NC(=O)C3CCN(S(=O)(=O)c4cc([N+](=O)[O-])ccc4Cl)CC3)sc2c1	KCNQ1 block 9
CCCc1ccc(S(=O)(=O)N(C)S(=O)(=O)c2ccc(F)cc2)cc1	KCNK9 inh -6.7
Cc1cccc(NC(=O)c2cc([N+](=O)[O-])ccc2NC2CCCCC2)c1	none
COc1ccc(NC2CCCN(C(=O)c3ccc(CSC)o3)C2)cc1OC (stereo unspecified)	none
CC(CNC(=O)COc1ccccc1)OC(=O)Nc1ccc(Cl)c(Cl)c1 (stereo unspecified)	KCNQ1 act 9
CCCn1nnc(NC(=O)Cc2ccccc2)n1	none
COc1ccccc1NC(=O)Cc1noc(CSc2cc(C)c3ccccc3n2)n1	KCNK3 inh -8.96
CCN(CC)CCCNC(=O)c1ccc(S(=O)(=O)Nc2ccc(C)c(C)c2)cc1	none (no result: KCNK9 inh, hERG rescue, KCNQ1 act, Kir21 block, KCNQ1 block)
O=[N+]([O-])c1ccc(/C=N/Nc2nc(N3CCCCCC3)nc(N3CCCCCC3)n2)o1	KCNK9 inh -6.99, KCNQ1 block 6
COc1cc(OC)cc(C(=O)Nc2cccc(C(C)=O)c2)c1	none
Cc1cc(C)c(C(=O)COC(=O)c2cccc(S(=O)(=O)NCc3ccccc3)c2)cc1C	Kir21 block -4.31
CCn1cc(C(=O)OCC(=O)OC2CC(C)CCC2C(C)C)c(=O)c2ccc(C)nc21 (stereo unspecified)	KCNK3 inh -11
Cc1cc(C)nc(SCc2nnc(SCC(=O)N3CCCc4ccccc43)o2)n1	Kir21 block -5.05
CCC(C)(C)n1nnnc1C(c1ccncc1)N1CCC(Cc2ccccc2)CC1 (stereo unspecified)	none
CC(C)n1nc(C(=O)OCC(=O)NCCc2ccc(S(N)(=O)=O)cc2)c2ccccc2c1=O	none (no result: KCNK9 inh, hERG rescue, KCNQ1 act, Kir21 block, KCNQ1 block)
O=C(Nc1ccccc1F)NC1CC1	hERG rescue 5.8
C=CCN(CC=C)C(=S)NC(=O)c1ccc(OC)c(Br)c1	hERG rescue 33.3, KCNQ1 act 32
CCOC(=O)C1=C(C)N(C)C(=O)NC1c1cc2c(cc1[N+](=O)[O-])OCO2 (stereo unspecified)	none
COc1ccc(CC(=O)Nc2ccc(N(C)C)c3ccccc23)cc1	none
CCOC(=O)c1c(NC(=O)COC(=O)/C=C/c2ccccc2)sc(C(=O)NC)c1C	none (no result: KCNK9 inh, hERG rescue, KCNQ1 act, Kir21 block, KCNQ1 block)
CC(=O)Nc1ccc(Oc2cnccn2)cc1	none
CC(OC(=O)/C(C#N)=C/c1ccc(N(C)C)cc1)C(=O)NCc1ccco1 (stereo unspecified)	KCNQ1 block 7
COc1ccc(NC(=O)CN2CCN(C3c4ccccc4-c4ccccc43)CC2)cc1	KCNQ1 act 8
C=CCn1c(NCc2c[nH]c3ccccc23)nc2ccccc21	Kir21 block -5.59
COc1cc(/C=N/O)cc(Br)c1OCC(=O)NCc1ccccc1	Kir21 block -6
CCN(CC)C(=O)CCCc1c[nH]c2ccccc12	none
CCOC(=O)c1c(NC(=S)NCCc2ccccc2)sc2c1CC(C(C)C)OC2 (stereo unspecified)	KCNQ1 act 8
C=CCn1c(O)c(N=NC(=S)Nc2ccccc2C)c2cc(S(=O)(=O)N3CCOCC3)ccc21	KCNQ1 act 9
Cc1ccc(O)c(C(CC(=O)NCc2ccco2)c2ccccc2)c1 (stereo unspecified)	none
Cc1ccc(C2=NOC(c3nnc(-c4ccccc4)o3)C2)cc1 (stereo unspecified)	KCNQ1 act 8
c1ccc(-c2nc3ccccn3c2NCc2ccc3c(c2)OCO3)cc1	none
CCN(C(=O)c1cc2c(=O)n3cccc(C)c3nc2n1CCCOC)C1CCCCC1	KCNK3 inh -11
CC(=O)c1c(C)[nH]c(C(=O)OCC(=O)N2CCc3ccccc3C2)c1C	none (no result: KCNK9 inh, hERG rescue, KCNQ1 act, Kir21 block, KCNQ1 block)
CN(c1ccc(Cl)cc1)S(=O)(=O)c1nnc(NC(=O)C(C)(C)C)s1	none
CCC1(c2ccc(Cl)cc2)NC(=S)N(c2ccccc2)N1 (stereo unspecified)	hERG rescue 49, KCNQ1 act 40
CCOC(=O)c1c(C)[nH]c(C(=O)COC(=O)[C@H](C)N2C(=O)C3CCCCC3C2=O)c1C (stereo partly specified)	none (no result: KCNK9 inh, hERG rescue, KCNQ1 act, Kir21 block, KCNQ1 block)
CCc1ccccc1NC(=O)CNC(=O)CNC(=O)Cc1ccccc1	none (no result: KCNK9 inh, hERG rescue, KCNQ1 act, Kir21 block, KCNQ1 block)
O=C(Nc1ccc(Br)cc1)c1cccc2c1C(=O)N(C1CCCCC1)C2	none
Cc1ccc(S(=O)(=O)N2CCOCC2)cc1NC(=O)CSc1nnc(COc2ccccc2F)n1N	none (no result: KCNK9 inh, hERG rescue, KCNQ1 act, Kir21 block, KCNQ1 block)
